Screening results: PubChem BioAssay, Broad Institute
ARNT-TACC3 inh – disruptors of ARNT/TACC3 protein interaction, primary screen, biochemical, AlphaScreen, single concentration; AlphaScreen His-ARNT PAS-B/GST-TACC3 binding, luminescence; TACC3 fragment carries E629A point mutation; inhibition, % at 9.99 µM; AID 623870, 2012; Transforming acidic coiled-coil-containing protein 3 (Homo sapiens), Q9Y6A5; hit rate 0.66% among 390,000;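 active means mean inhibition of replicates at least 50% and at least half of replicates each reaching 50%; inconclusive means half or more replicates reach 50% but mean below 50%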;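 further: 0% = complete ARNT plus TACC3 wells and 100% = ARNT alone without TACC3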
AI-2 QS modul – Vibrio harveyi AI-2 quorum sensing modulators, primary screen, JMH597 strain, luminescence/OD600 ratio; AID 2094, 2009; hit rate 0.4% among 300,000; Vibrio harveyi JMH597 AI-2 luminescence/OD600 ratio, 9 h; active compounds read low; strain lacks LuxN and CqsS sensors; 0 = neutral-control median; activity change, % at 7.5 µM; in the data active means activity change below about -75%, passing the limit was not always enough; inconclusive means no clear call, values can overlap the other calls;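 further: luminescence divided by OD600 gain over 9 h not by final OD600 alone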
Rce1 inh – yeast Rce1p protease inhibitors, primary screen, biochemical, fluorescence, cell-free homogeneous | CAAX prenyl protease 2 (Saccharomyces cerevisiae (strain ATCC 204508 / S288c)), Q03530 | yeast membranes, quenched prenylated peptide cleavage fluorescence | calls only | hit rate 0.27% among 290,000 | AID 2563, 2010;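 active means fall in fluorescence gain of 50% or more versus controls, with final raw signal at or below 3038400; inconclusive means same 50% fall but final raw signal above 3038400; inactive means fall in fluorescence gain under 50%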;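 further: plate controls were neutral control wells for no effect and wells lacking membranes for full effect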
Target sequence (Q03530 whole entry, looked up): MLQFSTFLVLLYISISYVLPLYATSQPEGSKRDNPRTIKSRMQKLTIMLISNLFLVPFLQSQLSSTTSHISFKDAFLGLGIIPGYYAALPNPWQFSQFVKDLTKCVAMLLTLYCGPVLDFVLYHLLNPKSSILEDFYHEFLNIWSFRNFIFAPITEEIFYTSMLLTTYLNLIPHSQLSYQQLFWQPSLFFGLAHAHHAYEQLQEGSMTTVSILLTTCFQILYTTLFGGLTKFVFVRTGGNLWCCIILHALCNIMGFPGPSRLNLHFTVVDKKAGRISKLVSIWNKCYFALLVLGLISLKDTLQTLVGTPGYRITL
CAL PDZ FP-1 – CAL PDZ peptide-binding inhibitors, primary screen, biochemical, fluorescence polarization, Cer-tagged CAL PDZ, HTS | Golgi-associated PDZ and coiled-coil motif-containing protein (Homo sapiens), Q9HD26 | purified CAL PDZ, TMR-peptide fluorescence polarization, 1 h | inhibition, % at 20 µM | hit rate 0.02% among 330,000;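 active means highest replicate inhibition of at least 40%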;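 further: plate controls were DMSO neutral control wells for no effect and unlabeled competitor peptide control wells for full effect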
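Test system: tagged CAL PDZ domain / Buffer or medium: sodium phosphate/NaCl buffer pH 7.4 with TCEP, IgG, Thesit / Reagent: TMR-labelled reporter peptide T*-PRC34 bound in PDZ groove / Compound dosing: single point, 20 µM / Schedule: 1 h incubation at room temperature before polarization reading / Technique: fluorescence polarization (mP) / Benchmarks: unlabelled peptide, DMSO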
CAL PDZ FP-2 – untagged CAL PDZ binding inhibitors, primary screen, biochemical, fluorescence polarization, HTS; Golgi-associated PDZ and coiled-coil motif-containing protein (Homo sapiens), Q9HD26; purified CAL PDZ, TMR-peptide fluorescence polarization, 1 h; inhibition, % at 24.9 µM; hit rate 0.92% among 300,000; AID 602252, 2012;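 active means mean inhibition of at least 30% with at least half of replicates also reaching 30%; inconclusive means no clear call, values can overlap the other calls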;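 further: 0% = DMSO neutral control and 100% = excess unlabeled competitor peptide PRC23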
JMH597 growth – Vibrio harveyi growth inhibition, confirmation, counter-screen for AI-2 quorum sensing project, JMH597 strain, OD600 absorbance. shares compounds with AI-2 QS modul. 9 h; lacks LuxN and CqsS sensors. growth inhibition, % at 7.5 µM. hit rate 1% among 750. AID 2726, 2010;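 active means every replicate shows growth inhibition above 50%; inconclusive means at least half, but not all, replicates pass that cutoff; inactive means fewer than half of replicates pass it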
BB721 lum counter – luminescence inhibition in constitutive-on V. harveyi, confirmation, counter-screen for LuxS inhibitor project, strain BB721, luminescence readout; shares compounds with AI-2 QS modul; Vibrio harveyi BB721 luminescence, 9 h; hit rate 95% among 750; inhibition, % at 7.5 µM;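 active means inhibition above about 80% in every replicate, not just on average, limit read from the data; inconclusive means at least half of replicates past the limit, but not all; inactive means fewer than half of replicates past the limit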
BB721 growth rt – growth inhibition of V. harveyi BB721, confirmation, cytotoxicity control for AI-2 quorum sensing inhibitors, strain BB721, absorbance OD600; hit rate 3% among 750; growth inhibition, % at 7.5 µM; shares compounds with AI-2 QS modul; Vibrio harveyi BB721 growth, 9 h;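 active means every replicate shows growth inhibition above 50%; inconclusive means at least half but not all replicates above 50% inhibition; inactive means under half of replicates above 50% inhibition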
AI-2 QS JMH597 – Vibrio harveyi AI-2 signaling luminescence modulation – JMH597 strain, confirmation. shares compounds with AI-2 QS modul. Vibrio harveyi JMH597 AI-2 quorum sensing luminescence, 9 h; luxN and CqsS knockout, AI-2 only. inhibition, % at 7.5 µM. hit rate 97% among 750. AID 2736, 2010;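 active means every replicate shows more than 75% inhibition of signal versus neutral control wells; inconclusive means half to three quarters of replicates exceed 75% inhibition; inactive means fewer than half of replicates exceed 75% inhibition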
An asterisk follows results filed as active; i = inactive; ? = inconclusive; nt = no result shown. Hits are enriched below; roughly 1.7% of the tested compounds scored in any of these assays.

SMILES	ARNT-TACC3 inh	AI-2 QS modul	Rce1 inh	CAL PDZ FP-1	CAL PDZ FP-2	JMH597 growth	BB721 lum counter	BB721 growth rt	AI-2 QS JMH597
COc1ccc(Cc2nc(-c3ccccn3)no2)cc1	-2	-88*	i	-1	-2	-9	95*	-20	96*
COC(=O)c1cccc(NC(=O)C(C)N2C(=O)c3ccccc3C2=O)c1 (centres undefined)	0	-86*	nt	-2	-8	20	95*	17	97*
Cc1ccc(CNC(=O)/C=C/c2ccccc2Cl)cc1	-10	-93*	i	-1	-3	-4	96*	-3	97*
CCCCCCN(C(=O)CCCCCN1C(=O)NC(c2ccc([N+](=O)[O-])cc2)C(C(=O)OCc2ccccc2)=C1C)C(C(=O)NCCCC)c1ccc(OCC(=O)OC)c(C(=O)OC)c1 (centres undefined)	nt	-1	i	nt	nt	nt	nt	nt	nt
Cc1ccc(S(=O)(=O)N(C)c2ccc(OCC(=O)NCc3ccco3)cc2)cc1	-1	22	i	-2	-2	nt	nt	nt	nt
COc1cccc(NC(=O)c2cccc(C(=O)Nc3cccc(OC)c3)c2)c1	-3	-5	i	0	1	nt	nt	nt	nt
O=C(Cn1c(=O)sc2ccccc21)Nc1ccc(S(=O)(=O)N2CCCC2)cc1	nt	-97*	i	-1	-4	15	99*	2	99*
CNCC(O)COc1cccc(OC)c1 (centres undefined)	-15	10	i	1	5	nt	nt	nt	nt
C=CCn1c(SCC(=O)Nc2cc(OC)c(NC(=O)c3ccco3)cc2OC)nnc1-c1ccncc1	-20	-6	i	-1	-2	nt	nt	nt	nt
CC(=O)c1cccc(NC(=O)C2CC(c3ccc(F)cc3)=NO2)c1 (centres undefined)	-1	-91*	i	-1	-3	26	97*	19	98*
CCOC(=O)CSc1nnc(-c2ccoc2C)n1-c1ccc(OCC)cc1	-2	1	i	-2	7	nt	nt	nt	nt
Cc1ccc(CNC(=O)Nc2ccc(Cl)cc2)cc1	-4	-83*	i	0	-6	-22	86*	-21	90*
CCOC(=O)c1ccc(S(=O)(=O)Nc2ccc3cn[nH]c3c2)cc1	-10	-90*	i	-3	nt	28	95*	28	97*
COc1ccc(CN2C(=O)c3cccnc3C2=O)cc1S(=O)(=O)NC1CCCCC1	38	1	i	-3	-4	nt	nt	nt	nt
Cc1ccccc1NC(=S)N(Cc1cccs1)C1CCCC1	0	11	i	0	-3	nt	nt	nt	nt
Cc1ccc(S(=O)(=O)Cc2ccc(C(=O)NCCc3ccccc3)o2)cc1	-5	-9	i	-1	-1	nt	nt	nt	nt
O=C(CC(CC(=O)c1ccccc1)c1ccccc1)c1ccccc1	-9	14	i	-2	-2	nt	nt	nt	nt
COC(=O)/C=C/C(=O)Nc1cccc(C(F)(F)F)c1	-5	-89*	i	-1	0	9	87*	34	87*
COc1ccc(C/C(N)=N/OC(=O)c2cccs2)cc1	-3	-84*	i	-2	nt	39	97*	22	98*
C[C@@H]1CN([C@H](C)CO)C(=O)c2cc(NC(=O)C3CC3)ccc2O[C@H]1CN(C)C	49*	nt	nt	nt	nt	nt	nt	nt	nt
O=C(C[C@@H]1C=C[C@@H](NC(=O)Nc2ccc(C(F)(F)F)cc2)[C@H](CO)O1)NCc1cc(F)cc(F)c1	10	nt	nt	nt	nt	nt	nt	nt	nt
CCOC(=O)c1c(-c2cccs2)csc1NC(=O)CN(CC)CC	-4	-1	i	0	nt	nt	nt	nt	nt
NCCCn1c(C(=O)c2cc(Cl)c(N)c(Cl)c2)c2ccc([N+](=O)[O-])cc2[n+]1[O-]	11	13	i	0	-2	nt	nt	nt	nt
COc1ccc(Cl)cc1N(CC(=O)N1CCCC1)S(C)(=O)=O	-6	?	i	-1	16	-12	-7	6	-7
CC(C)c1ccc(OCC(=O)N2CCc3ccccc3C2)cc1	-10	?	i	0	-2	12	85*	12	90*
SMILES	ARNT-TACC3 inh	AI-2 QS modul	Rce1 inh	CAL PDZ FP-1	CAL PDZ FP-2	JMH597 growth	BB721 lum counter	BB721 growth rt	AI-2 QS JMH597
CCCN1C[C@H](C)[C@H](OC)CN(C)C(=O)c2cc(NC(=O)c3ccc(F)cc3)ccc2OC[C@H]1C	-6	nt	nt	nt	nt	nt	nt	nt	nt
Cc1ccc(CNC(=O)Nc2ccccc2)cc1	23	-91*	i	0	1	-6	97*	4	97*
CNc1nc(SCC(=O)Nc2ccc(Cl)c(Cl)c2)nc(N2CCOCC2)n1	-5	?	i	0	0	-13	-13	-22	-2
C(=C\c1nc(-c2ccccc2)no1)/c1ccccc1	3	-88*	i	-1	-1	11	95*	13	96*
CCOC(=O)c1ccccc1NC(=O)CSc1nccn1C	2	22	nt	0	-24	nt	nt	nt	nt
COc1ccccc1CNC(=O)C[C@@H]1CC[C@H]2[C@H](COc3ccc(NC(C)=O)cc3C(=O)N2C)O1	-4	nt	nt	nt	nt	nt	nt	nt	nt
CCc1nnc(NC(=O)CSc2ccc(-c3ccco3)nn2)s1	2	-83*	i	0	2	15	94*	14	96*
CC1C(=O)C(C)(C)C(=O)OC1c1ccccc1 (centres undefined)	nt	3	i	-2	nt	nt	nt	nt	nt
OCC(CO)(CO)N=Cc1c(O)ccc2ccccc12	11	22	i	0	-3	nt	nt	nt	nt
CCc1ccc2nc(NC(=O)CSCc3c(C)noc3C)sc2c1	-2	-90*	i	0	-3	11	94*	-109	96*
CCc1nnc(NC(=O)CSc2nnc(COc3cccc(C)c3)o2)s1	29	-90*	i	-4	-4	13	96*	-13	98*
CC(C)C(c1nnnn1C1CCCCC1)N1CCN(c2ncccn2)CC1 (centres undefined)	-3	21	i	2	-6	nt	nt	nt	nt
